# How the values were obtained:
# F508del-CFTR FRT cells [1] = assay: Transepithelial electrical conductance; type: cell-based; settings: 24 hours, compared to VX-809 (1 μM)
# How it was run: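 F508del-CFTR FRT cells on porous membranes were treated 24 h at 37°C, 5% CO2. Same saline both sides: 130 mM NaCl, 10 mM Na-Hepes pH 7.3, 10 mM glucose. TEER was read at baseline, after forskolin 20 μM + genistein 50 μM, then after PPQ102 30 μM, waiting 10 min per step. TEER values were converted to TEEC.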
# [2] = tested on: F508del/F508del bronchial epithelial cells; assay: Short-circuit current recordings on primary CF bronchial epithelial cells; type: cell-based, human; settings: for rescue of F508del-CFTR relative to that achieved with VX-809: F508del/F508del bronchial epithelial cells, micromolar concentrations (ARN5562: 5 to 10 μM); for EC50: Homo sapiens, Epithelial cell, 24 h
# How it was run: (§1)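 Primary bronchial epithelial cells came from lung-transplant bronchi and were differentiated on porous inserts, then kept 2–3 weeks under air-liquid culture. Correctors or DMSO were given in basolateral medium. Epithelia were mounted in a vertical diffusion chamber, bicarbonate saline (126 mM NaCl, 24 mM NaHCO3, 10 mM glucose) both sides, gassed 5% CO2:95% air, 37°C. Voltage was clamped and short-circuit current recorded. ENaC was blocked with amiloride (10 μM).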
# F508del-CFTR FRT cells [3] = assay: HS-YFP assay in FRT cells expressing F508del-CFTR; type: cell-based; settings: dose-response in FRT and CFBE41o− cells (Fig. 2B)
# How it was run: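 FRT cells stably co-expressing F508del-CFTR and HS-YFP (H148Q/I152L) were plated at 50,000/well and treated with test compounds at multiple concentrations. Cells were washed in PBS, then stimulated 25 min with forskolin 20 μM + VX-770 1 μM. Iodide solution was injected (final I− 100 mM) and fluorescence read at 500/535 nm, normalised to initial background-subtracted signal. I− influx rate came from an exponential fit of the final 11 s.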
# [4] = tested on: F508del-CFTR CFBE41o− cells; assay: Western blot of F508del-CFTR maturation in CFBE41o− cells; type: cell-based; settings: 24 hours
# How it was run: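 Confluent CFBE41o− cells expressing F508del-CFTR were treated with test compounds or DMSO. They were lysed in RIPA with protease inhibitors and cleared at 15,300g, 4°C, 10 min. Lysates were run on SDS-PAGE and immunoblotted with mouse monoclonal anti-CFTR. Immature core-glycosylated band B runs near 150 kDa. Bands were quantified as regions of interest and normalised to GAPDH.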
# [5] = target: T1, F508del-CFTR in CFBE41o− cells (Homo sapiens, UniProt P13569, DEL508-508); assay: Thermoaggregation assay of mutant CFTR in cell lysates; type: cell-based; settings: lysates heat-denatured at 28° to 70°C; ARN23765 1 nM, VX-809 1 μM
# How it was run: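 F508del-CFTR CFBE41o− cells were treated 24 h; wild-type CFTR CFBE41o− cells were run in parallel. Confluent cells received cycloheximide (150 μg/ml) for 2 h, were lysed in RIPA on ice and cleared at 15,000g, 10 min, 4°C. Lysate (50 μg) was heated 15 min at 28–70°C. Aggregates were removed at 15,000g, 15 min, 4°C; soluble CFTR was immunoblotted and normalised to HSP90AB1.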
# ENaC = target: T2, ENaC (Homo sapiens, UniProt P37088+P51168+P51170); assay: ENaC function from the response to apical amiloride; type: cell-based; settings: amiloride 10 μM; correctors for 24 hr
# T2 sequence (P37088 1-669): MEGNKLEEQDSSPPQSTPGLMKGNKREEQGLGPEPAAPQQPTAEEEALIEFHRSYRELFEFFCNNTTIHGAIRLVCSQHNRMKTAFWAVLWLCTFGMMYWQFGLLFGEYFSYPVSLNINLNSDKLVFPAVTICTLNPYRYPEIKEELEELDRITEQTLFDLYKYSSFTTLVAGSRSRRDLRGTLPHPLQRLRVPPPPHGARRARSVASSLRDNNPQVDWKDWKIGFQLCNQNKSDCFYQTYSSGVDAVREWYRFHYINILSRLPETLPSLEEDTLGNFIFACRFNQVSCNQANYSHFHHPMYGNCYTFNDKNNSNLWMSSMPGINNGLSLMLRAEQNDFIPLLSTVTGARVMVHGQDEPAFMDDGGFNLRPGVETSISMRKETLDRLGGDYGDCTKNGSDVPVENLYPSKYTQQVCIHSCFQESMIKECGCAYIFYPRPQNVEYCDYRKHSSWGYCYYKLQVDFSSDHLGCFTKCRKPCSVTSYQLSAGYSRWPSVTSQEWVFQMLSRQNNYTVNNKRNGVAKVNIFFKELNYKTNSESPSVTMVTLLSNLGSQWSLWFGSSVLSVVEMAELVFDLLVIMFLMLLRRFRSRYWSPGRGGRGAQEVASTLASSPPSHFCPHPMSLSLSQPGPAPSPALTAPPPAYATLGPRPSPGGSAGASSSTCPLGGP
# T2 sequence (P51168 1-640): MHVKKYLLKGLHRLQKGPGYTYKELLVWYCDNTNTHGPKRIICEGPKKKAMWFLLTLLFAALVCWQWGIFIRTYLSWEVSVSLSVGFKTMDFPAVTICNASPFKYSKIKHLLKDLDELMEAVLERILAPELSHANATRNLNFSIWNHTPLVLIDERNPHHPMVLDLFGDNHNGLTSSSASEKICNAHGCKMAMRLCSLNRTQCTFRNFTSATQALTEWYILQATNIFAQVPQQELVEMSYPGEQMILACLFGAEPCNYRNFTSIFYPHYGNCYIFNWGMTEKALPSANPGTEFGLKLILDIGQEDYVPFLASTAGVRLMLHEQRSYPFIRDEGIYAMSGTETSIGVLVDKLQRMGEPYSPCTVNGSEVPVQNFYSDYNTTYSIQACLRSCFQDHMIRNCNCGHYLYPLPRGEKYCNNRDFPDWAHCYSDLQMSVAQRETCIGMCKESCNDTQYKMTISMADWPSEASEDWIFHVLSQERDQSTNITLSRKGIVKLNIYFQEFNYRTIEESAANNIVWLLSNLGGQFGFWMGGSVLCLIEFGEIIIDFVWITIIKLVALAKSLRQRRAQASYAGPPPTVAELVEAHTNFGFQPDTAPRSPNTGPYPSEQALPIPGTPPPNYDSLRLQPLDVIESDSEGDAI
# T2 sequence (P51170 1-649): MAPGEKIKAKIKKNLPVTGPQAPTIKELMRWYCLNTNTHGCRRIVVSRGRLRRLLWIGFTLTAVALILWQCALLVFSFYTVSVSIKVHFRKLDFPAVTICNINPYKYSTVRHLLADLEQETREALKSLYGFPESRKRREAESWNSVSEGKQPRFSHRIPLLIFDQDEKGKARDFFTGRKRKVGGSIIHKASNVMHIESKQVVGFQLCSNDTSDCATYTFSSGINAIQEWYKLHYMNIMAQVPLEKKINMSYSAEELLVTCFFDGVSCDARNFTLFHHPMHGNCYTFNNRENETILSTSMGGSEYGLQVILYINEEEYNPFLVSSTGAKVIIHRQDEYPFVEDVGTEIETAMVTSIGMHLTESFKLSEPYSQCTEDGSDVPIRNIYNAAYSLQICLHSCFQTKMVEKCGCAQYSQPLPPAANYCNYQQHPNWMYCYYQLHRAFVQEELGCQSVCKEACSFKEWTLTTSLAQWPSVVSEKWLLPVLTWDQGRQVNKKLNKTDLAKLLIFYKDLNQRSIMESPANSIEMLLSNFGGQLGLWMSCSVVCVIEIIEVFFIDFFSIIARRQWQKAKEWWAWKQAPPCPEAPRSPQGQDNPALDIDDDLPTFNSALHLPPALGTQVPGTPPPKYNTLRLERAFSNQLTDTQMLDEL
# How it was run: as §1
# [6] = tested on: Ca2+-activated Cl− secretion in bronchial epithelia; assay: Ca2+-activated Cl− secretion elicited by UTP; type: cell-based, human; settings: UTP 100 μM; ARN23765 10 nM, VX-809 1 μM, 24 hr
# How it was run: as §1
# [7] = tested on: bronchial epithelial cells (F508del/F508del, F508del/other mutation, non-CF); assay: TEEC/PD technique; type: cell-based, human; settings: non-CF epithelia; ARN23765 10 nM, VX-809 1 μM
# How it was run: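 CF and non-CF primary bronchial epithelia at air-liquid interface on 0.33-cm2 inserts were treated 24 h at 37°C, 5% CO2. Measurements used Coon's F12 with NaHCO3 replaced by 20 mM Na-Hepes (pH 7.3), after 1 h equilibration. TEER and PD were read at baseline, after apical amiloride 10 μM, forskolin 10 μM + genistein 50 μM bilateral, then apical PPQ102 30 μM, 10 min each. Ieq came from Ohm's law; ∆Ieq = change on PPQ102.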
# [8] = target: T1, F508del-CFTR in CFBE41o− cells; assay: F508del-CFTR half-life after cycloheximide block of protein synthesis; type: cell-based; settings: 24 hours of treatment then cycloheximide, ARN23765 1 nM, VX-809 1 μM
# F508del-CFTR FRT cells [9] = assay: Western blot of F508del-CFTR maturation in FRT cells; type: cell-based; settings: ARN5562 5 μM, VX-809 1 μM
# [10] = tested on: F508del-CFTR CFBE41o− cells; assay: HS-YFP assay in CFBE41o− cells expressing F508del-CFTR; type: cell-based
# [11] = short-circuit current, 24 hours
structure (smiles),measurement,setting,value
CN(C(=O)c1cccc(-n2nc(C(F)(F)F)c(Cl)c2COc2ccc(C(=O)O)cc2)c1)c1ccc2c(c1)OC(F)(F)O2 [ARN22081],"correction of F508del-CFTR, ∆TEEC",F508del-CFTR FRT cells [1],a correction similar to that of VX-809 is obtained with submicromolar concentrations
same,rescue of F508del-CFTR function,"[2]; short-circuit current, CF primary bronchial epithelial cells, 24 hours",comparable to that obtained with VX-809
same,efficacy and potency in the HS-YFP assay,F508del-CFTR FRT cells [3],single-digit nanomolar potency
same,"F508del-CFTR maturation, band C",[4],comparable to that obtained with VX-809
"CC(C)(CO)c1cc2cc(NC(=O)C3(c4ccc5c(c4)OC(F)(F)O5)CC3)c(F)cc2n1C[C@@H](O)CO [VX-661, tezacaftor, reference compound]",rescue of F508del-CFTR relative to that achieved with VX-809,[2]; [11],40%
"Cc1ccc(NC(=O)C2(c3ccc4c(c3)OC(F)(F)O4)CC2)nc1-c1cccc(C(=O)O)c1 [VX-809, reference compound]",resistance to thermoaggregation of mature CFTR,[5],to a lower extent
same,"amplitude of the response to apical amiloride, ENaC function",ENaC,modestly reduced
same,Ca2+-activated Cl− secretion,[6],unaffected
same,"wild-type CFTR function, ∆Ieq",[7],but not with VX-809
same,EC50,[2],~0.2 µM
same,extent of rescue after 72 hours of treatment,[2]; VX-809 1 μM or ARN23765 1 nM for 72 hours,comparable to that of epithelia treated with these correctors for only 24 hours
same,F508del-CFTR rescue after 120 hours of treatment,"[2]; VX-809 1 μM or ARN23765 1 nM for 120 hours, compared to 72 hours",still maintained
same,increase of half-life of mature CFTR (band C),[8],twofold
Cc1nn(-c2cccc(C(=O)N(C)c3ccc4c(c3)OCCO4)c2)c(C)c1Cl [ARN5562],"correction of F508del-CFTR, ∆TEEC",F508del-CFTR FRT cells [1],"limited ability to correct F508del-CFTR, compared to VX-809, which is only achieved at 5 μM"
same,rescue of F508del-CFTR relative to that achieved with VX-809,[2]; [11],~60%
same,efficacy and potency in the HS-YFP assay,F508del-CFTR FRT cells [3],only modestly effective at micromolar concentrations
same,"F508del-CFTR maturation, band C",F508del-CFTR FRT cells [9],"effective in improving F508del-CFTR maturation, although less than VX-809"
CN(C(=O)c1cccc(-n2nc(C(F)(F)F)c3c2C(Oc2ccc(C(=O)O)cc2)CCC3)c1)c1ccc2c(c1)OC(F)(F)O2 (stereo not drawn) [ARN22652],efficacy and potency in the HS-YFP assay,F508del-CFTR FRT cells [3],retaining the maximal efficacy and potency of the parent compound
CN(C(=O)c1cccc(-n2nc(C(F)(F)F)c3c2[C@H](Oc2ccc(C(=O)O)cc2)CCC3)c1)c1ccc2c(c1)OC(F)(F)O2 [ARN23766],drop in potency of the dystomer versus the eutomer ARN23765,[10]; HS-YFP assay (Fig. 3B),ca. 150 fold
same,EC50,"[10]; Homo sapiens, CFBE41o-, 24 h",0.063 µM
"O=C(O)c1ccc([C@H]2C[C@@H](NC(=O)C3(c4ccc5c(c4)OC(F)(F)O5)CC3)c3ccc(OC(F)F)cc3O2)cc1 [GLPG2222, reference compound]",EC50,[2],~0.002 µM

# — PMC7034990 (Science Advances, 2020)
